Results as given in article PMC4899269 (Structure (London, England : 1993), 2016).
Where no end group is shown, it is not given here.

Key:
[1] = tested on: JAK1 FERM–SH2; experiment: Co-purification and size exclusion chromatography of JAK1/receptor complexes; format: binding, human; details: large scale co-expression, Ni-IMAC, TEV cleavage, SDS-PAGE
Summary of the method: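 His-JAK1 FERM–SH2 (G35–K559) co-expressed in insect cells with one of two GST-tagged partners, co-infected at 1:1 viral ratio: GST-IFNLR1 (K250–T299), or a chimera of IFNLR residues K250–R260 fused to IL-10RA K264–K303. Lysates purified by Ni-IMAC then SEC. Complex fractions TEV-cleaved and put through a second SEC round.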

[2] = molecular target: human JAK1 FERM–SH2 (residues 35–559), His tag released with TEV (human, UniProt P23458 35-559); experiment: SEC-MALS
Sequence of human JAK1 FERM–SH2 (residues 35–559), His tag released with TEV (P23458 35-559): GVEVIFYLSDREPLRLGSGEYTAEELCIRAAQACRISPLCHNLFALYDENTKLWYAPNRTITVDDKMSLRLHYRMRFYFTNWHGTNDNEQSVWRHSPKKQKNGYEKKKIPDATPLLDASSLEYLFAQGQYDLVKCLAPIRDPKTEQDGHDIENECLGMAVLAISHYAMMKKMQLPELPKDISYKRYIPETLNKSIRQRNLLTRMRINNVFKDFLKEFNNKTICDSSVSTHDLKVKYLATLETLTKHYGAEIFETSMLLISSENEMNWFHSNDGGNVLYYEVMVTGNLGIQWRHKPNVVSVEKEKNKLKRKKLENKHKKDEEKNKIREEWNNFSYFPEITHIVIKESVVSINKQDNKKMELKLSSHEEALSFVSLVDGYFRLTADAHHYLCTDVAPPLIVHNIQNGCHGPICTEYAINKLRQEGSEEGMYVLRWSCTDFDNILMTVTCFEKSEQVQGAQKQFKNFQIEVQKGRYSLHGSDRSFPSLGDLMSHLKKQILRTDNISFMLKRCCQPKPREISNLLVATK

[3] = molecular target: human JAK1 FERM–SH2 (as used in BioLayer Interferometry) (human, UniProt P23458 35-559); experiment: BLI
Sequence of human JAK1 FERM–SH2 (as used in BioLayer Interferometry) (P23458 35-559): as above

[4] = molecular target: JAK1 FERM–SH2 I240L (human, UniProt P23458 35-559, Ile240 to leucine); experiment: BLI
Sequence of JAK1 FERM–SH2 I240L (P23458 35-559 I240L): as the sequence (P23458 35-559) above, with I206L counted along it

[5] = molecular target: JAK1 FERM–SH2 I240F (human, UniProt P23458 35-559, Ile240 to phenylalanine); experiment: BLI
Sequence of JAK1 FERM–SH2 I240F (P23458 35-559 I240F): as the sequence (P23458 35-559) above, with I206F counted along it

| Molecule | complex formation with JAK1 on purification / SEC (in words) [1] | koff [3] [s⁻¹] | kon [3] [M⁻¹ s⁻¹] | also measured |
| --- | --- | --- | --- | --- |
| IL10RA: GST-tagged human receptor cytoplasmic fragment with putative box1 and box2 motifs ({GST}-QLYVRRRKKLPSVLLFKKPSPFIFISQRPSPETQDTIHPLDEEAFLK) | formed a stable complex with JAK1 | – | – | – |
| box2 fragment of IFNLR1: GST-tagged fragment of IFNLR1 containing box2 sequences (residues 270–299) ({GST}-SGHTHPVATFQPSRPESVNDLFLCPQKELT) | did not co-purify with JAK1 | – | – | – |
| peptide containing IFNLR1 box1 and box2: GST-tagged IFNLR1 box1/box2 fragment (residues 250–299), co-expressed with JAK1 ({GST}-KTLMGNPWFQRAKMPRALDFSGHTHPVATFQPSRPESVNDLFLCPQKELT) | form a stable complex with JAK1 | – | – | – |
| KTLMGNPWFQRAKMPRALDFSGHTHPVATFQPSRPESVNDLFLCPQKELT (peptide, UniProt Q8IU57 250-299, looked up) [IFNLR1 box1/box2 peptide (residues 250–299), GST released with TEV] | – | – | – | stoichiometry N [2]: 1 |
| KTLMGNPWFQRAKMPRALDFS (peptide, UniProt Q8IU57 250-270, looked up, also: biotin, position not given here) [biotinylated IFNLR1 box1 peptide (residues 250–270)] | – | 0.089 | 72500 | binding result [4]: binds; binding result [5]: binds |
| KTLMGNPWFQRAKMPRALDFSGHTHPVATFQPSRPESVNDLFLCPQKELT (peptide, UniProt Q8IU57 250-299, looked up, also: biotin, position not given here) [biotinylated IFNLR1 box1/box2 peptide (residues 250–299)] | – | 0.00355 | 50400 | – |
| KTLMGNPWFQRAKMPRALDFSGHTHPVATFQPSRPESVND (peptide, UniProt Q8IU57 250-289, looked up, also: biotin, position not given here) [biotinylated IFNLR1 box1Δbox2 peptide (residues 250–289)] | – | 0.0544 | 34600 | – |
